The test system of data set [1] is Mus musculus. The experiment in a line: Antialzheimer activity in 5XFAD mouse assessed as number of plaques per FOV in somatosensory cortex at 75 ppm administered as rodent chow starting from 1.5 months and measured after 5 months by immunolabeling based confocal microscopic analysis (reference value: 22 to 91). It counts as functional. To be noted: route po, time 3.5 months, 2555 h. An outline of the steps: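 5xFAD mice ate AIN-76A chow with 75 ppm PLX3397, or control chow, from 1.5 to 5 months of age. Sections of retrosplenial and somatosensory cortex were stained with Thio-S and immunolabeled for IBA1, then imaged by confocal microscopy. n = 4–5 per group; two-tailed independent t-test; mean ± SEM.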

The nature of data set [2]: Effect on Dynll1 gene expression in wildtype mouse hippocampus assessed as percent change in Reads Per kilo base per Million mapped reads at 1200 ppm administered as rodent chow starting from 1.5 months and measured after 7 months by RNA-Seq analysis (reference value: 83.247 to 113.338 %). It counts as functional. To be noted: route po, time 5.5 months, 4015 h.
The nature of data set [3]: Effect on C1qa gene expression in 5XFAD mouse hippocampus at 1200 ppm administered as rodent chow starting from 1.5 months and measured after 7 months by RNA-Seq analysis (reference value: 61.868 to 70.581 RPKM). To be noted: route po, time 5.5 months, 4015 h. It counts as functional. The method, boiled down:
(§1)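 WT and 5xFAD mice were treated with 1200 ppm PLX5622 chow or control chow from 1.5 to 7 months of age. Brains were microdissected into cortex, hippocampus and thalamus, and RNA was extracted from tissue powder. Whole-transcriptome RNA-Seq libraries were sequenced, with n = 4 per group per region (48 samples).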

Data set [4] deals with Mus musculus. The data set can be described thus: Antialzheimer activity in 5XFAD mouse assessed as reduction in plaque formation by measuring average plaque volume in somatosensory cortex at 1200 ppm administered as rodent chow starting from 1.5 months and measured after 4 months by immunolabeling based confocal microscopic analysis. It counts as functional. To be noted: route po, time 2.5 months, 1825 h.

In data set [5] the target is Receptor tyrosine-protein kinase erbB-4 (Homo sapiens, UniProt Q15303). The data set can be described thus: Inhibition of ERBB4 (unknown origin).
The target of data set [6] is Serine/threonine-protein kinase D1 (Homo sapiens, UniProt Q15139). The data set can be described thus: Inhibition of PRKD1 (unknown origin).
Data set [7] is described as follows: Drug concentration in wildtype mouse plasma at 1200 ppm administered as rodent chow for 10 to 24 weeks. The data set is classed as ADME, cell-free. To be noted: po, time 10-24 weeks. An outline of the steps: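 WT or 5xFAD mice were started at 1.5 months of age on PLX5622 formulated at 1200 ppm in AIN-76A chow, with control chow as comparison. Feeding ran for 10 or 24 weeks. Terminal plasma and brain drug levels were then measured. Groups were sex-balanced and compared by two-tailed independent t-test.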

Data set [8] concerns the target Serine/threonine-protein kinase TBK1 (Homo sapiens, UniProt Q9UHD2). The data set can be described thus: Inhibition of TBK1 (unknown origin).
Data set [9] is described as follows: Drug concentration in 5XFAD mouse brain at 1200 ppm administered as rodent chow for 180 days. To be noted: route po, time 180 day, read-out: Ct. The data set is classed as ADME, tissue-based.
The nature of data set [10]: Effect on Clec7a gene expression in 5XFAD mouse hippocampus at 1200 ppm administered as rodent chow starting from 1.5 months and measured after 7 months by RNA-Seq analysis (reference value: 4.246 to 7.511 RPKM). It counts as functional. To be noted: route po, time 5.5 months, 4015 h. An outline of the steps: as §1
The nature of data set [11]: Oral bioavailability in mouse at 45 mg/kg administered as single via gavage. The data set is classed as ADME, organism-based. To be noted: in vivo.
Data set [12] is described as follows: Prevention of Scn1b gene downregulation in 5XFAD mouse hippocampus assessed as percent change in Reads Per kilo base per Million mapped reads at 1200 ppm administered as rodent chow starting from 1.5 months and measured after 7 months by RNA-Seq analysis (reference value: 53.15 to 80.717 %). To be noted: route po, time 5.5 months, 4015 h. The data set is classed as functional.

A short description of data set [13]: Effect on Clec7a gene expression in wild type mouse cortex at 1200 ppm administered as rodent chow starting from 1.5 months and measured after 7 months by RNA-Seq analysis (reference value: 0 to 0.413 RPKM). To be noted: route po, time 5.5 months, 4015 h. The data set is classed as functional. The method, boiled down: as §1
A short description of data set [14]: Effect on Ctsd gene expression in wild type mouse cortex at 1200 ppm administered as rodent chow starting from 1.5 months and measured after 7 months by RNA-Seq analysis (reference value: 110.927 to 117.612 RPKM). It counts as functional. To be noted: route po, time 5.5 months, 4015 h.
Data set [15] in a line: Effect on ccl6 gene expression in wild type mouse hippocampus at 1200 ppm administered as rodent chow starting from 1.5 months and measured after 7 months by RNA-Seq analysis (reference value: 0.451 to 0.597 RPKM). To be noted: route po, time 5.5 months, 4015 h. It counts as functional.
A short description of data set [16]: AUC (0 to 24 hrs) in mouse brain at 300 ppm administered as rodent chow for 14 days. It counts as ADME, tissue-based. To be noted: route po, time 14 day.
In a further data set the target is SRSF protein kinase 1 (Homo sapiens, UniProt Q96SB4). The experiment in a line: Inhibition of SRPK1 (unknown origin).
The target in data set [17] is Dual specificity tyrosine-phosphorylation-regulated kinase 4 (Homo sapiens, UniProt Q9NR20). The data set can be described thus: Inhibition of DYRK4 (unknown origin).
Data set [18] concerns Mus musculus. The data set can be described thus: Antialzheimer activity in 5XFAD mouse assessed as number of Thio-S positive plaques per FOV in […] cortex at 1200 ppm administered as rodent chow starting from 1.5 months and measured after 4 months by Thio-S staining based confocal microscopic analysis (reference value: 63 to 124). It counts as functional. To be noted: route po, time 2.5 months, 1825 h.

Receptor tyrosine-protein kinase erbB-4, sequence (Q15303 whole entry): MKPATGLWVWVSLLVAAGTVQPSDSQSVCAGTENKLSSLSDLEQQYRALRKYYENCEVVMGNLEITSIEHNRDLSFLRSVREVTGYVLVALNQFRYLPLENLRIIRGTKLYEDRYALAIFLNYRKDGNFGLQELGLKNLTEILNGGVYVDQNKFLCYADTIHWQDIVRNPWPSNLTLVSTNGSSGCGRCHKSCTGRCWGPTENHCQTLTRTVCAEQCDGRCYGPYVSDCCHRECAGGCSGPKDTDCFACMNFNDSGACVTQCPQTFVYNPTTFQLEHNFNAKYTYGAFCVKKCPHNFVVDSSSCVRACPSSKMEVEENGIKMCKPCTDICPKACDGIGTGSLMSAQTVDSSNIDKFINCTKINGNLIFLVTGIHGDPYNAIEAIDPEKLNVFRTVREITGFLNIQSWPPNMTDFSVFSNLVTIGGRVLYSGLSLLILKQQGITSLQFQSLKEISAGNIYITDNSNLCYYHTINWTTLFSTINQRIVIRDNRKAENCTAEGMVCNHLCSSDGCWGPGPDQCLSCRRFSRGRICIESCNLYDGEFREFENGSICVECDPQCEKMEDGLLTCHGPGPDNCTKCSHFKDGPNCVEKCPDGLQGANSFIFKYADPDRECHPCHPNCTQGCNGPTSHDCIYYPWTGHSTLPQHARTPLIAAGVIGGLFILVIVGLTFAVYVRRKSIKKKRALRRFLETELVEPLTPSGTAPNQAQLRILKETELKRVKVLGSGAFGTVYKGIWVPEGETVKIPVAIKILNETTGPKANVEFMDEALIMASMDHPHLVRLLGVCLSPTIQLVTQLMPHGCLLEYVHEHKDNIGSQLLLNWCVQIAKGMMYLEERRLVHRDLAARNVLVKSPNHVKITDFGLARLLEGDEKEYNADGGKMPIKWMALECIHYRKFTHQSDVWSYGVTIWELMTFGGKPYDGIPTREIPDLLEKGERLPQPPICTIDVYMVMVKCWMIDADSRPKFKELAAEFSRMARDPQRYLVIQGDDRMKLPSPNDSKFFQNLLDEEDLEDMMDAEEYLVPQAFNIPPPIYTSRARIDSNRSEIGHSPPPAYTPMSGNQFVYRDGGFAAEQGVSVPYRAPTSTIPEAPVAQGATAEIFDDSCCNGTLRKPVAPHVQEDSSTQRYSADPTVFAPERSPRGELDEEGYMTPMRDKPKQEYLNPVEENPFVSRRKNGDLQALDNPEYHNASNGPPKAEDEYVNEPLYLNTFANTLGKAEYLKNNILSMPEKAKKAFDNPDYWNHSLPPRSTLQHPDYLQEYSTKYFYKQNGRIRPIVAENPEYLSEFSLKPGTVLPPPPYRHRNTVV
Serine/threonine-protein kinase TBK1, sequence (Q9UHD2 whole entry): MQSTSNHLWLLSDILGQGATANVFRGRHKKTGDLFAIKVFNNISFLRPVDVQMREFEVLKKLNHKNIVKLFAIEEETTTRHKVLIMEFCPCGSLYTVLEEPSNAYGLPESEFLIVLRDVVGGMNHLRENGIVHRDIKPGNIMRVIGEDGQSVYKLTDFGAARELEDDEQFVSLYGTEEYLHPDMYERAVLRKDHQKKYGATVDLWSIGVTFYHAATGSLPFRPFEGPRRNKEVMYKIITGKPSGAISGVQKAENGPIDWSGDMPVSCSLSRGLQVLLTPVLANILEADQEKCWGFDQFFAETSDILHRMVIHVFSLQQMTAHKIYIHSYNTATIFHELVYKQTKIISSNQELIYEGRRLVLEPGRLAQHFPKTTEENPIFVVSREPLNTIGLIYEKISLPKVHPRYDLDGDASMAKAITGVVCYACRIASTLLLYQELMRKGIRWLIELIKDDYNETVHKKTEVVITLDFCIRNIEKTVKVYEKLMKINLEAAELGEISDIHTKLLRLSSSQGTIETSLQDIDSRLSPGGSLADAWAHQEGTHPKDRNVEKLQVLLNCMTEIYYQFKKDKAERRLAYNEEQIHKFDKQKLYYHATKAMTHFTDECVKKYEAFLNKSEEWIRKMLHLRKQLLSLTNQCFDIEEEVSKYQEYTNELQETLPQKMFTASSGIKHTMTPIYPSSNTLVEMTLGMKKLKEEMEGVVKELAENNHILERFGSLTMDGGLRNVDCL
Dual specificity tyrosine-phosphorylation-regulated kinase 4, sequence (Q9NR20 whole entry): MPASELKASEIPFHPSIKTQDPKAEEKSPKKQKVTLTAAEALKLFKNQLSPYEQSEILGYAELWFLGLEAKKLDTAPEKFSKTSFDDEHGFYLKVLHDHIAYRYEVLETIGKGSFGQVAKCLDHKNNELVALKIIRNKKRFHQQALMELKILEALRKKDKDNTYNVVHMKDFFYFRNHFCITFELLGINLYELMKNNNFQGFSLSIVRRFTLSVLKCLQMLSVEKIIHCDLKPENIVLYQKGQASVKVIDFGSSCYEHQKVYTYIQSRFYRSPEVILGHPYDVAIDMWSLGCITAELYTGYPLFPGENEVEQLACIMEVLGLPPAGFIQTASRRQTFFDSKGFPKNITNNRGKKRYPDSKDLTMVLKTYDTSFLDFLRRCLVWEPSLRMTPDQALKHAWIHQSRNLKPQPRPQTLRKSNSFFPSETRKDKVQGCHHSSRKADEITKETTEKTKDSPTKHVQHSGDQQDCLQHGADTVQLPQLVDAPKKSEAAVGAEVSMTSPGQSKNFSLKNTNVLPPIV
SRSF protein kinase 1, sequence (Q96SB4 whole entry): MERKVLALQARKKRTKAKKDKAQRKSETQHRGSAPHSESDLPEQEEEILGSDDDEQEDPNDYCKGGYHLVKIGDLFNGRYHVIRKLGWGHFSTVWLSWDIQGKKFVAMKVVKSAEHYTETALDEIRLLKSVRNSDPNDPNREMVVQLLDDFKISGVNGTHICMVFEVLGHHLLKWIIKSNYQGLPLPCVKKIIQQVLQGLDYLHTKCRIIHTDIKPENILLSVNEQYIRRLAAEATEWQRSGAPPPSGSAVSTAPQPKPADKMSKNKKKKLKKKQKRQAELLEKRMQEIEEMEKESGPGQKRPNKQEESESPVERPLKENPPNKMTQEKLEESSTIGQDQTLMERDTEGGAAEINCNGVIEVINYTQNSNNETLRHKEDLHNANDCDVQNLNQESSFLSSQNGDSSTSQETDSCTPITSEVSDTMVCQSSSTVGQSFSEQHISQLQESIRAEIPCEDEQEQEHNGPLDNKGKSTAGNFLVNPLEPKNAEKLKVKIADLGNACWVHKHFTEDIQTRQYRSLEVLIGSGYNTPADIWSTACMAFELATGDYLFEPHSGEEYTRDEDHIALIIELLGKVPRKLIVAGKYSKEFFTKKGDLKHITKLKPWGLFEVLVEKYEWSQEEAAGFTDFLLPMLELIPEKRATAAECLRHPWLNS
Serine/threonine-protein kinase D1, sequence (Q15139 whole entry): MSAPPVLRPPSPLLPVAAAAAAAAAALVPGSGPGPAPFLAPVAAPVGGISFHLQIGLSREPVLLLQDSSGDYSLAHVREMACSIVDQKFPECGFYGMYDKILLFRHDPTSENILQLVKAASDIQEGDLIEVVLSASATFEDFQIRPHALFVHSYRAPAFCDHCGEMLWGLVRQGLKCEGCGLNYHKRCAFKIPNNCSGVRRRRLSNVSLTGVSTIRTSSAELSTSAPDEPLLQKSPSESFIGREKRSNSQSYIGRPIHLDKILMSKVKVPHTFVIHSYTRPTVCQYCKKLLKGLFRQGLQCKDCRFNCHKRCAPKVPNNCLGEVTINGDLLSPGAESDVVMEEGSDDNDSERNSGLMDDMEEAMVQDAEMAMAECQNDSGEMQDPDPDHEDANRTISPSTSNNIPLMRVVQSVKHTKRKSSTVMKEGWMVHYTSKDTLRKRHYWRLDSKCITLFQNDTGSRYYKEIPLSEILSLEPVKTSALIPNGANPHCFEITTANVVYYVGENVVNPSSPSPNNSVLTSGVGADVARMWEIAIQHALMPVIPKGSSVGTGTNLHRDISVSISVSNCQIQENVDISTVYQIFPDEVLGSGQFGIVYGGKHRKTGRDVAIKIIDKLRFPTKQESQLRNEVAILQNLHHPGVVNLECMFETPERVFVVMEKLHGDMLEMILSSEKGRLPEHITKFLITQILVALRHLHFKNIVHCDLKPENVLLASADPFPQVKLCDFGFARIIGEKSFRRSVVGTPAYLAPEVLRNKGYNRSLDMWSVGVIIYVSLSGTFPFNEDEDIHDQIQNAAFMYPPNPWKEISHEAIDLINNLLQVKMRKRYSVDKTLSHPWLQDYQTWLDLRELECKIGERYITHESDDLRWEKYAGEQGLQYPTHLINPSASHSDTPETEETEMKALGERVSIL

Regarding `FC(F)(F)c1ccc(CNc2ccc(Cc3c[nH]c4ncc(Cl)cc34)cn2)cn1` [PEXIDARTINIB], the Activity in the data set with Mus musculus [1] is given as 31.

For `COc1ncc(F)cc1CNc1ccc(Cc2c[nH]c3ncc(C)cc23)c(F)n1` [PLX-5622], the Activity in data set [2] came out at 101.141%; in data set [3], 6.689 RPKM; in the data set on Mus musculus [4], 1533.351 um3; in data set [10] it was 0.239 RPKM; in data set [12], 84.37%; in data set [13], 0 RPKM. Further, the Activity in data set [14] is 76.394 RPKM; in [15], 0 RPKM; with Mus musculus [18], 13. Moreover, the IC50 (in data set [5]; in data set [6]; in data set [8]; against SRSF protein kinase 1; in [17]) was greater than 1 µM throughout. The concentration in data set [7] was 17.8 µM. Besides, in data set [9], the concentration at 4320 h worked out at 2390 ng/mL. The compound also returned a bioavailability in [11] of 59%. The area under the curve (AUC) at 336 h in data set [16] is 23100 ng·h/mL.
